Series [1] can be described thus: Plasma clearance in C57BL/6 mouse at 2 mg/kg, po and 1 mg/kg, iv. The series is classed as ADME, organism-based. The gist of the method:
(§1)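 Pharmacokinetics in C57BL/6 mice: single dose 1 mg/kg iv or 2 mg/kg po.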

The nature of series [2]: Oral bioavailability in C57BL/6 mouse at 2 mg/kg. The series is classed as ADME, organism-based. Particulars: in vivo. The gist of the method:
as §1

Series [3] is described as follows: Volume of distribution at steady state in C57BL/6 mouse at 2 mg/kg, po and 1 mg/kg, iv. It is filed as ADME, organism-based. Particulars: in vivo, read-out: Vdss. The gist of the method:
as §1

In the next series the test system is Mus musculus. Put plainly: Reduction in plasma free fatty acid level in C57BL/6 mouse at 10 mg/kg, ip after 15 mins. The series is classed as functional. The arrangement: scale not given: the % may be the effect or the level left. The note with it: route intraperitoneal. In short, it runs like this: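 Male C57BL/6 mice, six per group, single 10 mpk ip dose; plasma free fatty acids measured 15 min after dosing and reported as percent reduction. Niacin given at 100 mpk ip as comparator.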

Series [4] in a line: Half life in C57BL/6 mouse at 2 mg/kg, po and 1 mg/kg, iv. It is filed as ADME, organism-based. The note with it: in vivo. In short, it runs like this:
as §1

SMILES strings stand for the structures.

Results on three compounds are retold here after ChEMBL document CHEMBL1208758, “GPR109a agonists. Part 2: pyrazole-acids as agonists of the human orphan G-protein coupled receptor GPR109a” (Bioorg Med Chem Lett, 2010).

What is called bioavailability is dose-corrected exposure relative to a reference, in per cent. Broadly, the half-life is the time in which the quantity being followed falls by half.

`O=C(O)c1n[nH]c2c1CC(c1cc(F)cc(F)c1F)C2` (centres undefined) displayed a clearance in series [1] of 24 mL/min/kg. In series [2], this compound returned a bioavailability of 53%. Besides, in series [3], the Vd came to 9.3 L/kg.

Compound `Fc1cc(F)c(F)c(C2Cc3[nH]nc(-c4nnn[nH]4)c3C2)c1` (centres undefined) showed an Activity in the series with Mus musculus of 21%.

As to `Cn1nccc1C1Cc2[nH]nc(C(=O)O)c2C1` (centres undefined), the half-life in series [4] was 2.3 h. Moreover, in series [1], the clearance is 86 mL/min/kg. Besides, the Activity with Mus musculus is reported as 41%. In series [2], this compound registered a bioavailability of 27%. In addition, the Vd in series [3] came to 4.2 L/kg.
